# SR-BI DiI-HDL act: SR-BI HDL lipid transfer activation. CHO ldlA[mSR-BI] cells, DiI-HDL uptake fluorescence, 3 h; 100 = double the neutral-control signal. activation, % at 12.5 µM. 320,000 compounds, 0.096% hits. AID 504775;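 active = mean replicate activation of at least 60% and every replicate at or above 60%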;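 also: 0% = median plate neutral-control signal and 100% = twice that signal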
#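 Test system: SR-BI-overexpressing, LDLR-lacking CHO cells. Measured by: DiI fluorescence, bottom read. Medium: Ham's F12 with 0.5% BSA, HEPES 25 mM, pH 7.4. Timing: 3 h uptake period with compound, 37 °C.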
# MIN6 prolif-1: induces beta-cell replication in MIN6 cells | MIN6 cells proliferation, ATPlite luminescence, 48 h; cells starved in 0.2% serum; 100% = growth in 10% serum | proliferation, % at 10 µM | 330,000 compounds, 0.29% hits | AID 2380;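 active = compounds whose signal lies at least 3.5 SD above the mean of all wells on their plate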;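 also: 0% = DMSO-treated cells in low-serum medium and 100% = 10% serum control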
# SR-BI DiI inh: inhibitors of mouse SR-BI mediated HDL lipid uptake. Q61009. ldlA[mSR-BI] CHO cells, DiI-HDL uptake fluorescence, 3 h. inhibition, % at 12.5 µM. 320,000 compounds, 0.96% hits. AID 488896;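 active = mean replicate inhibition of at least 70% and a set share of replicates each scoring 70 or more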;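 also: 0% = median of neutral control wells and 100% = median of positive control wells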
# Target sequence (Q61009 whole entry, looked up): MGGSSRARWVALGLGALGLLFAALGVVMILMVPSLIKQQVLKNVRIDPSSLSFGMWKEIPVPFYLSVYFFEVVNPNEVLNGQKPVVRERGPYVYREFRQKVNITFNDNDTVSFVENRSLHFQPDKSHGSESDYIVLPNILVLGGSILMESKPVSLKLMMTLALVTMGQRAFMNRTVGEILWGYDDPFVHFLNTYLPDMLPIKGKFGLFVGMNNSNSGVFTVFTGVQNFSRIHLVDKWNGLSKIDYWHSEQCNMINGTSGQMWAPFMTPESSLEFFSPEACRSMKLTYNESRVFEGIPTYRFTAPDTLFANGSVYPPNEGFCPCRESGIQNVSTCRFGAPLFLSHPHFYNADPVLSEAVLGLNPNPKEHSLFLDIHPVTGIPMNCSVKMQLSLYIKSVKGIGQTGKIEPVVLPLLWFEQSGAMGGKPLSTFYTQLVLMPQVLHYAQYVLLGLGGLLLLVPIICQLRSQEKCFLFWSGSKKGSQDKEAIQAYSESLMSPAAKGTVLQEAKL
# Calb FLC: C. albicans growth modulation with fluconazole. growth inhibition, % (test concentration not listed). C. albicans CaCi-2 + fluconazole, Alamar Blue growth, 48 h. 300,000 compounds, 0.57% hits;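 active = growth inhibition above about 58% in most replicates, limit read from the data, passing the limit was not always enough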;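 also: all wells also contain fluconazole at 8 µg/ml as a sub-toxic cotreatment; 0% = median of DMSO wells and 100% = median of geldanamycin control wells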
# HTR2A ag: mouse HTR2A agonism via beta-arrestin recruitment. CHO-K1 mHTR2A beta-arrestin complementation, luminescence; percent of 30 µM serotonin response. activation, % at 7.6 µM. 360,000 compounds, 0.66% hits. P35363;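 active = activation above a run cutoff, the mean activation of all tested compounds plus 3 SD, cut at about 14% in these data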;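 also: 0% = plate median of compound wells and 100% = 30 µM serotonin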
# Ins promoter up: MIN6 insulin promoter up-regulation; MIN6 insulin promoter-GFP reporter, high-content imaging; active compounds read high; z-score at 5 µM; 190,000 compounds, 0.3% hits; AID 1625;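 active = z-score above 3 at 5 µM with at least 500 cells counted in the well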
# MIN6 prolif-2: MIN6 beta-cell replication induction, confirmed | shares compounds with MIN6 prolif-1 | MIN6 beta-cell proliferation, ATPlite luminescence, 48 h; cells kept in 0.2% serum; scaled between 0.2% and 10% serum | proliferation increase, % at 50 µM | 920 tested, under 10 active | AID 463095;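 active = proliferation increase above 40% at any of the four tested concentrations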
# Numbers without * were called inactive; ? = inconclusive; . = no result shown. Hits are enriched below; roughly 2.4% of the tested compounds scored in any of these assays.
SMILES,SR-BI DiI-HDL act,MIN6 prolif-1,SR-BI DiI inh,Calb FLC,HTR2A ag,Ins promoter up,MIN6 prolif-2
O=C1NC(CCO)C(=O)NC1CCO (stereo not given),-9.7,.,9.7,.,3.8,.,.
CS(=O)(=O)N(CC(=O)Nc1ccccc1Br)Cc1ccccc1,4.1,-2.7,-4.1,-13.0,0.4,.,.
CC1(C)CC(=O)C/C(=N/NC(=O)C2CCN(S(=O)(=O)c3cccs3)CC2)C1,30.1,9.3*,-30.1,?,-0.7,.,1.7
Cn1cc(-c2ccc3c(c2)OCO3)c2ccccc21,.,.,.,.,8.3,.,.
CSc1nsc(/C=C/Nc2ccc(C)c(C)c2)c1C#N,-10.3,-4.4,10.3,9.0,-0.8,0.33,.
O=C(N/N=C/c1ccccn1)c1ccc2nc[nH]c2c1,2.3,7.8*,-2.3,-2.5,-1.9,0.04,1.2
COc1cc(N)c(Cl)cc1C(=O)OCC(=O)NCC1CCCCC1,-40.8,8.8*,40.8,.,-0.5,.,-5.5
COCC(=O)Nc1sc2c(c1C(=O)OC)CCCC2,-3.6,7.7*,3.6,-5.1,1.8,-0.03,-5.5
CNC(=S)N/N=C/c1ccc(OCC(=O)Nc2c(C)cc(C)cc2C)c(OC)c1,-48.1,0.0*,48.2,-7.9,2.8,-1.22,-1.3
Cc1ccc(N(CC(=O)NC2CCCC2)C(=O)CCC(=O)Nc2nccs2)c(C)c1,.,21.2*,.,-9.8,-13.6,.,-0.7
CCN(CC)C(=O)[C@]1(c2ccccc2)C[C@@H]1CN,.,12.2*,.,-10.0,.,-0.33,0.7
CC12CCC(O)CC1=CCC1C2CCC2(C)C3=NN=CC3CC12 (stereo not given),19.5,.,-19.5,.,11.3,.,.
CCOC(=O)C1CCCN(C(=O)c2cc(C)oc2C)CC1 (stereo not given),.,.,.,.,-2.5,.,.
O=C(Nc1ccccc1N1CCOCC1)c1ccc(Cl)c(S(=O)(=O)NCc2ccco2)c1,-17.6,2.2,17.6,2.9,-3.2,0.01,.
Cc1cccc(S(=O)(=O)Nc2nc3ccccc3nc2Nc2cccc(C(=O)O)c2)c1,12.5,6.6*,-12.5,-1.5,2.0,.,-4.7
CSc1cccc(NC(=O)CNC(=O)C2CCCCC2)c1,6.2,11.3*,-6.2,-11.3,4.9,.,-1.1
O=C(O)c1cc(-c2ccccc2Cl)n(-c2ccc(F)cc2)n1,1.6,8.0*,-1.6,0.9,2.1,.,-1.7
CN(C)c1ncc(CN2CCC(CO)(CCCc3ccccc3)CC2)s1,.,7.3*,.,-3.6,4.9,-0.44,-2.6
C[C@@H]1CN([C@H](C)CO)C(=O)Cc2cc(NC(=O)Nc3ccccc3)ccc2O[C@@H]1CN(C)C(=O)Nc1ccc2c(c1)OCO2,2.6,3.1,-2.6,.,-8.9,.,.
CCCC1=Nc2cc(C(=O)N3CCC(C(=O)OCC)CC3)ccc2Sc2ccccc21,-24.8,-4.8,24.8,7.4,-2.9,.,.
COc1ccc(CS(=O)(=O)CC(C)(O)c2ccccc2Cl)cc1 (stereo not given),0.7,8.9*,-0.7,1.5,-0.3,.,-3.6
CCCCN(C(=O)CC1CCCC1)c1c(N)n(Cc2ccccc2)c(=O)[nH]c1=O,.,.,.,.,1.1,.,.
CCOc1nc(Nc2ccc(F)cc2)nc(N2CCN(c3ccc(OC)cc3)CC2)n1,-54.7,-2.9,54.7,-3.0,-10.1,-1.32,.
CS(=O)(=O)N1CCC(C(=O)NCc2ccco2)CC1,37.3,7.7*,-37.3,-10.2,2.8,0.36,-3.1
CCOC(=O)C1CCN(C(=O)c2cc3c(-c4ccc(OC)c(OC)c4)nn(C)c3s2)CC1,-46.3,12.2*,46.3,-1.5,1.7,0.65,-4.0
SMILES,SR-BI DiI-HDL act,MIN6 prolif-1,SR-BI DiI inh,Calb FLC,HTR2A ag,Ins promoter up,MIN6 prolif-2
COc1cc(NC(=O)CN2C(=O)C(c3ccccc3)=NC23CCCCCC3)cc(OC)c1,15.4,-4.2,-15.4,13.1,-2.9,-0.48,.
COc1ccccc1Nc1ccc(NS(=O)(=O)c2ccc(C(C)=O)cc2)cc1,-15.2,-2.2,15.2,-3.2,-5.5,.,.
O=C(NCc1ccco1)C(c1ccco1)N(Cc1cccs1)C(=O)Cn1nnc2ccccc21 (stereo not given),-8.5,8.0*,8.5,6.2,-4.5,.,-0.4
CCCCCCN1CCN(C2CN(Cc3ccc([N+](=O)[O-])cc3)S(=O)(=O)C2)CC1 (stereo not given),.,.,.,.,-6.9,.,.
O=C(NCCN1CCOCC1)c1cc2ccccc2[nH]1,-0.2,8.2*,0.2,-6.9,-5.8,.,-0.5
Cc1nc(NC(=O)c2ccc(Br)o2)ccc1Br,6.5,11.3*,-6.5,-3.7,1.9,.,-0.8
Cn1nc(OCC(=O)O)cc1C(F)(F)F,5.5,6.3*,-5.5,-0.1,-0.1,0.31,6.7
Cc1cc(NS(=O)(=O)c2ccc(NC(=S)NC(=O)c3ccc(F)cc3)cc2)no1,6.5,0.0,-6.5,-6.1,-1.2,0.1,.
c1ccc(-c2nnsc2-c2ccccc2)cc1,-19.6,-2.3,19.6,8.4,7.4,.,.
Nc1ccc(S(=O)(=O)N2CCCc3ccccc32)cc1,3.4,13.6*,-3.4,-2.9,-3.6,0.4,-1.5
CC(=O)Nc1nnc(SCC(=O)NCc2ccc3c(c2)OCO3)s1,-5.6,13.3*,5.6,1.4,3.1,.,-1.6
Cc1cc(C)c(C)c(S(=O)(=O)Nc2ccccc2N2CCOCC2)c1C,-8.1,-4.2,8.1,.,-7.3,.,.
Cc1ccc(S(=O)(=O)N2CCN(C(=O)c3ccc(-n4cncn4)c([N+](=O)[O-])c3)CC2)c(C)c1,.,.,.,.,2.0,.,.
Cc1ccc(N(CC(=O)NCc2ccccn2)S(=O)(=O)c2ccccc2)cc1C,.,9.0*,.,-0.8,-1.6,.,2.3
CCCn1c(-c2nonc2N)nc2ccccc21,-5.6,9.0*,5.6,-11.2,-4.1,-0.3,-0.6
O=S(=O)(c1cnccc1N1CCN(/N=C/c2ccccc2)CC1)N1CCCCC1,-19.4,5.6*,19.4,-19.2,-1.7,0.18,0.1
Cc1cccn2c(=O)c(/C=C(\C#N)C(N)=O)c(N3CCN(c4ccccc4)CC3)nc12,12.5,6.9*,-12.5,12.6,-1.8,.,-6.0
O=C(COc1ccc2ccc(=O)oc2c1)Nc1cccc(S(=O)(=O)N2CCCCC2)c1,-55.6,-3.5,55.6,.,-7.7,.,.
CC(C)CCNc1nc(N)c([N+](=O)[O-])c(NC2CCCCC2)n1,-13.9,8.8*,13.9,-3.8,3.1,.,-1.4
Nc1nc2c(ncn2[C@@H]2O[C@H](CNS(=O)(=O)C3CC3)[C@@H](O)[C@H]2O)c(=O)[nH]1,.,.,.,.,2.8,.,.
CC1(C)Cc2cccc(OCC(=O)Nc3ccccc3F)c2O1,22.4,14.7*,-22.4,0.8,-4.2,.,-4.7

# Bioassay records deposited in PubChem BioAssay by several laboratories.
